Bioassay records from PubChem.
PG9 Ab binder = PG9 antibody binding by small molecule | 0.43% of 360,000 active | TR-FRET gp120-PG9 antibody binding | AID 624416 | inhibition, % at 6.7 µM; in the data active = inhibition above about 8.5%
NR2E3 ag-1 = activates human NR2E3 receptor | inhibition of corepressor binding, % at 3.98 µM | CHO-S Gal4-NCOR/VP16-NR2E3 two-hybrid, luciferase | AID 602229 | 0.35% of 360,000 active | Q9Y5X4;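 active = inhibition above the mean of all tested compounds plus 3 SD, cut at about 70% in these data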;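 also: 0% = DMSO with NR2E3 transfected cells and 100% = cells lacking NR2E3 construct; higher means lower luciferase signal from less NR2E3 corepressor binding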
Target sequence (Q9Y5X4 whole entry, looked up, the tested form may be a part): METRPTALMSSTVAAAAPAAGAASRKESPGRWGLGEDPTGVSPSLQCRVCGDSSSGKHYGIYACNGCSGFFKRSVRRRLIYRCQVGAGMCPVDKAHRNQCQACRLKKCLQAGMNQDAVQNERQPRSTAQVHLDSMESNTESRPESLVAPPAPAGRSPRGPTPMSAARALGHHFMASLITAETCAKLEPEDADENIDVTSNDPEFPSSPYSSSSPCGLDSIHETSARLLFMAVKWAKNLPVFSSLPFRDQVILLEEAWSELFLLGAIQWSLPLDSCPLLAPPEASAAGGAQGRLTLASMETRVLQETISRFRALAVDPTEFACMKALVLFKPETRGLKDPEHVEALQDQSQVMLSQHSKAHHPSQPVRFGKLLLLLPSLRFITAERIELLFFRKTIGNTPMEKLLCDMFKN
NR2E3 ag-2 = NR2E3 (human) agonism. 0.12% of 320,000 active. inhibition of corepressor binding, % at 4.78 µM. Q9Y5X4. GST-NR2E3/biotin-RetCOR TR-FRET, 1536-well. AID 2300;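 active = percent inhibition above the cutoff of mean plus 3 SD of all tested compounds, set per screening campaign, cut at about 20% in these data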;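 also: 0% = DMSO wells and 100% = biotin wells as full block of FRET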
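System: GST-tagged NR2E3 plus biotinylated RetCOR corepressor; Amount: 1.35 nM GST-tagged NR2E3 final; Dosing: single nominal compound dose of 4.8 µM; Schedule: 5 h incubation at 4 °C; Technique: TR-FRET with europium anti-GST and streptavidin-D2, 340 nm excitation; Controls: biotin wells as high control, 0.6% DMSO wells as low control.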
Rev-erbA mod = modulates human Rev-erb alpha binding to DNA; P20393; Rev-erbα–FITC-DNA binding, fluorescence polarization, 90 min; activity, % at 10 µM; 0.79% of 370,000 active;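 active = activity above about 14%, limit read from the data; passing the limit was not always enough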;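 also: 0% = DMSO wells with 35 nM protein and 100% = DMSO wells with 750 nM protein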
PG9 bind confirm = confirmation of small molecules binding HIV-1 gp120 antibody PG9; shares compounds with PG9 Ab binder; TR-FRET PG9 antibody binding, biochemical; inhibition, % at 6.7 µM; 90% of 1,500 active; AID 651571; in the data active = inhibition above about 9%
PGV04 counter = PGV04 control antibody binding, counter-screen | shares compounds with PG9 Ab binder | TR-FRET PGV04 antibody-gp120 binding, biochemical | inhibition, % at 6.7 µM | 95% of 1,500 active; in the data active = inhibition above about 9.5%
NR1D1 mod conf = confirmation of modulators of human Rev-erb alpha DNA binding. shares compounds with Rev-erbA mod. Rev-erb alpha FITC-DNA binding, fluorescence polarization, 90 min. activation, % at 25 µM. 61% of 3,000 active. AID 1259319;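 active = activation at or above a set limit, or at least 3 SD above the negative control mean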;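 also: 0% = 35 nM protein with DMSO and 100% = 750 nM protein high control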
RORg counter = affects RORgamma DNA binding in a Rev-erb alpha counter-screen; purified RORgamma protein-FITC-DNA binding, fluorescence polarization; IC50, µM; shares compounds with Rev-erbA mod; 8% of 910 active; AID 1259320;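 active = Compounds whose fitted half-maximal concentration for disrupting protein-DNA binding is below 10 micromolar; the record names Rev-erb in its text, so the target is in doubt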
Active calls of the source: *; i = inactive; nt = not tested or not shown. An excerpt weighted towards active compounds, which were near 1.5% of everything screened.

SMILES	PG9 Ab binder	NR2E3 ag-1	NR2E3 ag-2	Rev-erbA mod	PG9 bind confirm	PGV04 counter	NR1D1 mod conf	others
Cc1ccc(Cn2cc(CN3[C@H](Cc4ccccc4)COc4cc(Br)ccc4S3(=O)=O)nn2)cc1	nt	nt	nt	-7	nt	nt	nt
COc1ccc2cc(C#N)c(SCC(=O)NNC(=O)Cc3ccccc3)nc2c1	27*	-12	1	38*	24*	52*	12
O=C(c1cc(-c2ccncc2)nc2ccc(Br)cc12)N1CCN(c2ccccn2)CC1	0	10	-3	6	nt	nt	nt
Cc1ccnc(N2CCCC(C(=O)Nc3ccc(C)c(C)c3)C2)n1 (stereo not given)	39*	-46	5	0	31*	42*	nt
O=C(Nc1ccc(OC(F)(F)F)cc1)Nc1c(-c2ccc(C(F)(F)F)cc2)nc2ncccn12	nt	nt	nt	-3	nt	nt	nt
C[C@@H](NC(=O)c1ncn2c1c(=O)[nH]c1ccc(Br)cc12)c1ccccc1	18*	-13	nt	132*	46*	54*	23*
Cc1cc(C)c(C(=O)/C=C/C=C/c2ccccc2)c(=O)[nH]1	-1	4	2	3	nt	nt	nt
Cc1ccccc1NC(=O)c1sc(NC(=O)COc2ccccc2)c(C#N)c1C	34*	-10	2	74*	37*	53*	58*	RORg counter=>40
O=C(Cn1c(=O)c2cccn2c2ccccc21)NCCc1ccc(Cl)cc1	36*	-25	10	66*	40*	43*	27*
COc1ccccc1NC(=O)c1sc2ncn(Cc3cccc(C)c3)c(=O)c2c1C	6	-8	5	55*	nt	nt	54*	RORg counter=1.1*
O=C(NCc1ccccn1)c1ccc2c(=O)n3nc(Nc4ccccc4)sc3nc2c1	2	-15	5	-13	nt	nt	nt
O=C(CSc1ncnc2c1oc1ccccc12)NCc1ccc(F)cc1	51*	-23	3	395*	25*	74*	434*	RORg counter=i
COc1ccc(NC(=O)COC(=O)c2cc(SC)ccc2Cl)c(OC)c1	18*	-10	12	34*	30*	45*	29*
Cc1ccc(C(=O)OCC(=O)N2CCC(c3ccccc3)=N2)c(C)c1	-1	28	-2	-1	nt	nt	nt
COc1ccc2cc(Br)ccc2c1CC(=O)NC(C)C	11*	10	6	-4	12*	16*	nt
CC(=O)c1cccc(NC(=O)c2cc(-c3cccs3)on2)c1	24*	0	-1	33*	29*	47*	11
C1=Cc2cccc(OCC3CNCCO3)c2C1 (stereo not given)	nt	nt	nt	1	nt	nt	nt
CCc1nc(Nc2cc(OC)ccc2OC)c2oc3ccccc3c2n1	13*	-56	5	22*	20*	25*	12
COc1cccc(Cn2cc(COC(=O)N3CCCC3)nn2)c1	nt	nt	nt	-3	nt	nt	nt
Cc1cccc2cc(C#N)c(SCC(=O)N3CC(=O)Nc4ccccc43)nc12	30*	32	-9	90*	46*	75*	67*	RORg counter=>40
CC(C)CNc1cccc2c1S(=O)(=O)N(Cc1cn(Cc3cccc(C(F)(F)F)c3)nn1)Cc1ccccc1O2	nt	nt	nt	3	nt	nt	nt
CCCC(=O)Nc1sc(C)c(-c2ccc(OC)cc2)c1C#N	9.1*	-18	0	24*	19*	23*	28*
CCOC(=O)c1sc(=NC(=O)c2ccc(C)c(C)c2)n(C)c1C	-1	-74	3	8	nt	nt	nt
CN(C)c1ccc(/C=C/c2cc[n+](C)cc2)cc1	-22	1	11	28*	nt	nt	44*	RORg counter=>40
Cc1ccc2nc(SCC(=O)NCc3cccs3)c(C#N)cc2c1	15*	-1	0	47*	37*	49*	22*
CC(=O)NCCNc1nc2c(-c3cccc(C(F)(F)F)c3)nnn2c2ccccc12	25*	-18	2	69*	15*	57*	3
